Data set [1] is described as follows: Renal clearance in critically ill patient with sepsis at […], iv administered every 8 hrs by HPLC method. It is filed as ADME, organism-based, Kidney. The following applies: human, in vivo, read-out: CL_renal (converted). Set-up: route intravenous. The gist of the method:
(§1)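 Meropenem 1,000 mg as reconstituted IV bolus via central venous catheter every 8 h in septic ICU patients on CVVHF. Plasma sampled predose and at 15–480 min, plus 0–8 h urine. Levels measured by validated C18 HPLC-UV at 298 nm with ertapenem internal standard. Noncompartmental analysis used linear trapezoidal AUC0-8 and AUMC, and λz from 2–8 h log-linear regression.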

Data set [2] is filed under the species Homo sapiens. As to the kind of experiment: Plasma protein binding in patient with acute kidney injury. It is filed as ADME, organism-based.
The test system of data set [3] is Burkholderia pseudomallei. Briefly: Antimicrobial activity against Burkholderia pseudomallei. The data set is classed as functional.
Data set [4] can be described thus: Cmax in critically ill patient with sepsis at […], iv administered every 8 hrs by HPLC method. The data set is classed as ADME, organism-based. The arrangement: route intravenous. The following applies: human, in vivo. An outline of the steps: as §1
For data set [5], the system named is Homo sapiens. Briefly: Ultrafiltration flow rate in critically ill patient with sepsis receiving high-volume continuous venovenous hemofiltration at […], iv administered every 8 hrs by HPLC method. It is filed as ADME, organism-based. Set-up: route intravenous. The following applies: in vivo.
Data set [6] has as its system Homo sapiens. Briefly: Clearance not mediated by CVVHF in critically ill patient with sepsis at […], iv administered every 8 hrs by HPLC method. The data set is classed as ADME, organism-based. The arrangement: route intravenous. The following applies: in vivo.
The nature of data set [7]: fT>MIC in patient with acute kidney injury infected with Burkholderia pseudomallei. It is filed as functional. The gist of the method:
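Ten critically ill septic patients with AKI on high-volume CVVHF received meropenem 1,000 mg every 8 h as a central-venous bolus. Plasma was assayed by HPLC-UV at 298 nm with an ertapenem internal standard. Concentration-time data were compared with an MIC of 4 mg/liter.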

Data set [8] has as its system Homo sapiens. Briefly: Hemofiltration clearance in critically ill patient with sepsis receiving high-volume continuous venovenous hemofiltration at […], iv administered every 8 hrs by HPLC method. The data set is classed as ADME, organism-based. The following applies: in vivo. The arrangement: route intravenous. An outline of the steps: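 Same 1,000 mg q8h IV bolus regimen on CVVHF. Filter was changed if it was over 3 h old at the start of sampling. Pre- and postfilter blood and ultrafiltrate were collected at matched times over 0–480 min, and all ultrafiltrate was collected for the interval. Concentrations were measured by HPLC-UV. CVVHF clearance = ultrafiltrate amount/AUC0-8; […].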

≈ marks a conversion by molar mass, not a printed value.

One may read the MIC90 as an inhibitory concentration at the 90% level, which refers to growth in some studies and to a panel of isolates in others. A high value points to weaker potency. Usually Cmax stands for the peak of the concentration-time curve. As to `C[C@@H](O)[C@H]1C(=O)N2C(C(=O)O)=C(S[C@@H]3CN[C@H](C(=O)N(C)C)C3)[C@H](C)[C@H]12` [MEROPENEM], in data set [1], the CL renal at 8 h was 0.0833 mL/min. Besides, the Activity in data set [2] amounted to 2%; in data set [5], 4.4 L/h. Besides, the MIC90 in data set [3] worked out at 4 µg/mL (≈ 10.4 µM). Also, the Cmax in data set [4] is 56.6 µg/mL. The CL in data set [6] was 2.4 L/h; in data set [8], 3.5 L/h. For the same compound, in data set [7], the “fT>MIC” value was determined as 40%.

These data come from ChEMBL document CHEMBL1275249, “Meropenem dosing in critically ill patients with sepsis receiving high-volume continuous venovenous hemofiltration” (Antimicrob Agents Chemother, 2010).
